Assay results from publication PMC2831464 (Clinical cancer research : an official journal of the …, 2010).
Entries after “also recorded” stand apart in the source; their conditions may differ.

What was measured:
[1] = Phase I dose escalation: dose limiting toxicities, MTD and CTCAE 3.0 toxicities; format: in vivo, human
Outline: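 Adults (>18 y) had refractory solid tumors, ECOG ≤2 and adequate marrow, hepatic and renal function. Test compound in 5% dextrose (0.05–0.5 mg/mL) was given as a 1-h IV infusion daily × 5 every 21 days, within 4 h of reconstitution. Premedication was oral dexamethasone, ondansetron, loratadine, famotidine and diphenhydramine. […] DLTs were assessed in cycle 1 by CTCAE v3.0. MTD was the level below that giving DLT in ≥2 patients.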

UGT1A8 = conditions: cited from earlier work
[2] = CTCAE related toxicities, Blood/bone marrow
[3] = CTCAE related toxicities, Cardiac general
[4] = CTCAE related toxicities, Constitutional symptoms
[5] = CTCAE related toxicities, Dermatology/skin
[6] = CTCAE related toxicities, Gastrointestinal
[7] = CTCAE related toxicities, Hemorrhage/bleeding
[8] = CTCAE related toxicities, Infection
[9] = CTCAE related toxicities, Metabolic/laboratory
[10] = CTCAE related toxicities, Musculoskeletal
[11] = CTCAE related toxicities, Neurology
[12] = CTCAE related toxicities, Pulmonary

For `CC[C@@]1(O)C(=O)OCc2c1cc1n(c2=O)Cc2c-1nc1ccc(O)cc1c2[Si](C)(C)C(C)(C)C` [AR-67, 7-t-butyldimethylsilyl-10-hydroxycamptothecin], the “Common Grade 3 and 4 toxicities: anemia” value ([1]; 26 patients, all dosage levels) was 11.5%, the “Common Grade 3 and 4 toxicities: fatigue” value ([1]; 26 patients, all dosage levels) was 15.4% and the “Common Grade 3 and 4 toxicities: leukopenia (leukocytopenia)” value ([1]; 26 patients, all dosage levels) was 23%. For the same compound, the “Common Grade 3 and 4 toxicities: neutropenia” value ([1]; 26 patients, all dosage levels) was 11.5%, the “Common Grade 3 and 4 toxicities: thrombocytopenia” value ([1]; 26 patients, all dosage levels) was 15.4% and the Diarrhea ([1]; 26 patients, all dosage levels) was “No diarrhea; also recorded: none of the patients experienced”. For the same compound, the “Infusion related allergic (hypersensitivity) reactions” value ([1]; 26 patients, premedicated, cremophor-ethanol formulation) was “none of the patients experienced; also recorded: no patients exhibited hypersensitivity reactions”, the “Hemoglobin, Grade 1” value [1, 2] was 8 and the “Hemoglobin, Grade 2” value [1, 2] was 12. For the same compound, the “Hemoglobin, Grade 3” value [1, 2] was 6, the “Hemoglobin, Grade 4” value [1, 2] was 0 and the “Hemoglobin, Total” value [1, 2] was 26. The “Leukocytes (total WBC), Grade 1” value [1, 2] was 18, the “Leukocytes (total WBC), Grade 2” value [1, 2] was 15 and the “Leukocytes (total WBC), Grade 3” value [1, 2] was 8. The “Leukocytes (total WBC), Grade 4” value [1, 2] was 0, the “Leukocytes (total WBC), Total” value [1, 2] was 41 and the “Monocytopenia, Grade 1” value [1, 2] was 0. For the same compound, the “Monocytopenia, Grade 2” value [1, 2] was 0, the “Monocytopenia, Grade 3” value [1, 2] was 0 and the “Monocytopenia, Grade 4” value [1, 2] was 1. For the same compound, the “Monocytopenia, Total” value [1, 2] was 1, the “Neutrophils/granulocytes (ANC/AGC), Grade 1” value [1, 2] was 3 and the “Neutrophils/granulocytes (ANC/AGC), Grade 2” value [1, 2] was 10. The “Neutrophils/granulocytes (ANC/AGC), Grade 3” value [1, 2] was 5, the “Neutrophils/granulocytes (ANC/AGC), Grade 4” value [1, 2] was 1 and the “Neutrophils/granulocytes (ANC/AGC), Total” value [1, 2] was 19. The “Platelets, Grade 2” value [1, 2] was 8, the “Platelets, Grade 3” value [1, 2] was 9 and the “Hypotension, Grade 1” value [1, 3] was 0. The “Hypotension, Grade 2” value [1, 3] was 1, the “Hypotension, Grade 3” value [1, 3] was 0 and the “Hypotension, Grade 4” value [1, 3] was 0. For the same compound, the “Hypotension, Total” value [1, 3] was 1, the “Fatigue (asthenia, lethargy, malaise), Grade 1” value [1, 4] was 4 and the “Fatigue (asthenia, lethargy, malaise), Grade 3” value [1, 4] was 8. For the same compound, the “Fatigue (asthenia, lethargy, malaise), Grade 4” value [1, 4] was 0, the “Fatigue (asthenia, lethargy, malaise), Total” value [1, 4] was 26 and the “Fever (in the absence of neutropenia), Grade 1” value [1, 4] was 0. The “Fever (in the absence of neutropenia), Grade 2” value [1, 4] was 1, the “Fever (in the absence of neutropenia), Grade 3” value [1, 4] was 0 and the “Fever (in the absence of neutropenia), Grade 4” value [1, 4] was 0. For the same compound, the “Fever (in the absence of neutropenia), Total” value [1, 4] was 1, the “Insomnia, Grade 1” value [1, 4] was 2 and the “Insomnia, Grade 2” value [1, 4] was 5. For the same compound, the “Insomnia, Grade 3” value [1, 4] was 0, the “Insomnia, Grade 4” value [1, 4] was 0 and the “Insomnia, Total” value [1, 4] was 7. For the same compound, the “Weight loss, Grade 1” value [1, 4] was 2, the “Weight loss, Grade 2” value [1, 4] was 0 and the “Weight loss, Grade 3” value [1, 4] was 0. The “Weight loss, Grade 4” value [1, 4] was 0, the “Weight loss, Total” value [1, 4] was 2 and the “Nail changes, Grade 1” value [1, 5] was 1. For the same compound, the “Nail changes, Grade 2” value [1, 5] was 0, the “Nail changes, Grade 3” value [1, 5] was 0 and the “Nail changes, Grade 4” value [1, 5] was 0. The “Nail changes, Total” value [1, 5] was 1, the “Pruritus/itching/Dry skin/Flushing, Grade 2” value [1, 5] was 0 and the “Pruritus/itching/Dry skin/Flushing, Grade 3” value [1, 5] was 0. For the same compound, the “Pruritus/itching/Dry skin/Flushing, Grade 4” value [1, 5] was 0, the “Pruritus/itching/Dry skin/Flushing, Total” value [1, 5] was 7 and the “Rash/desquamation, Grade 1” value [1, 5] was 2. The “Rash/desquamation, Grade 2” value [1, 5] was 1, the “Rash/desquamation, Grade 3” value [1, 5] was 0 and the “Rash/desquamation, Grade 4” value [1, 5] was 0. The “Rash/desquamation, Total” value [1, 5] was 3, the “Anorexia/Taste Alteration, Grade 1” value [1, 6] was 4 and the “Anorexia/Taste Alteration, Grade 3” value [1, 6] was 1. The “Anorexia/Taste Alteration, Grade 4” value [1, 6] was 0, the “Anorexia/Taste Alteration, Total” value [1, 6] was 12 and the “Constipation/Dehydration, Grade 1” value [1, 6] was 6. For the same compound, the “Constipation/Dehydration, Grade 2” value [1, 6] was 8, the “Constipation/Dehydration, Grade 3” value [1, 6] was 0 and the “Constipation/Dehydration, Grade 4” value [1, 6] was 0. For the same compound, the “Mucositis/stomatitis, Grade 1” value [1, 6] was 2, the “Mucositis/stomatitis, Grade 2” value [1, 6] was 0 and the “Mucositis/stomatitis, Grade 3” value [1, 6] was 0. For the same compound, the “Mucositis/stomatitis, Grade 4” value [1, 6] was 0, the “Mucositis/stomatitis, Total” value [1, 6] was 2 and the “Nausea, Grade 2” value [1, 6] was 0. The “Nausea, Grade 3” value [1, 6] was 0, the “Nausea, Grade 4” value [1, 6] was 0 and the “Hemorrhage, GI - Duodenum, Grade 1” value [1, 7] was 0. For the same compound, the “Hemorrhage, GI - Duodenum, Grade 2” value [1, 7] was 0, the “Hemorrhage, GI - Duodenum, Grade 3” value [1, 7] was 1 and the “Hemorrhage, GI - Duodenum, Grade 4” value [1, 7] was 0. For the same compound, the “Hemorrhage, GI - Duodenum, Total” value [1, 7] was 1, the “Febrile neutropenia, Grade 1” value [1, 8] was 0 and the “Febrile neutropenia, Grade 2” value [1, 8] was 0. For the same compound, the “Febrile neutropenia, Grade 3” value [1, 8] was 1, the “Febrile neutropenia, Grade 4” value [1, 8] was 2 and the “Febrile neutropenia, Total” value [1, 8] was 3. The “Infection - ANC grade 0–2, Grade 1” value [1, 8] was 3, the “Infection - ANC grade 0–2, Grade 2” value [1, 8] was 4 and the “Infection - ANC grade 0–2, Grade 3” value [1, 8] was 0. For the same compound, the “Infection - ANC grade 0–2, Grade 4” value [1, 8] was 2, the “Infection - ANC grade 0–2, Total” value [1, 8] was 9 and the “Infection with unknown ANC, Grade 1” value [1, 8] was 2. The “Infection with unknown ANC, Grade 2” value [1, 8] was 1, the “Infection with unknown ANC, Grade 3” value [1, 8] was 0 and the “Infection with unknown ANC, Grade 4” value [1, 8] was 0. The “Infection with unknown ANC, Total” value [1, 8] was 3, the “ALT, SGPT, Alkaline Phosphatase, Grade 1” value [1, 9] was 8 and the “ALT, SGPT, Alkaline Phosphatase, Grade 2” value [1, 9] was 0. The “ALT, SGPT, Alkaline Phosphatase, Grade 3” value [1, 9] was 0, the “ALT, SGPT, Alkaline Phosphatase, Grade 4” value [1, 9] was 0 and the “ALT, SGPT, Alkaline Phosphatase, Total” value [1, 9] was 8. The “Electrolyte abnormalities, Grade 1” value [1, 9] was 8, the “Electrolyte abnormalities, Grade 2” value [1, 9] was 0 and the “Electrolyte abnormalities, Grade 3” value [1, 9] was 0. For the same compound, the “Electrolyte abnormalities, Grade 4” value [1, 9] was 0, the “Electrolyte abnormalities, Total” value [1, 9] was 8 and the “Extremity-lower (gait/walking), Grade 1” value [1, 10] was 1. The “Extremity-lower (gait/walking), Grade 2” value [1, 10] was 0, the “Extremity-lower (gait/walking), Grade 3” value [1, 10] was 0 and the “Extremity-lower (gait/walking), Grade 4” value [1, 10] was 0. For the same compound, the “Extremity-lower (gait/walking), Total” value [1, 10] was 1, the “Muscle weakness – Lower extremity, Grade 1” value [1, 10] was 0 and the “Muscle weakness – Lower extremity, Grade 2” value [1, 10] was 3. For the same compound, the “Muscle weakness – Lower extremity, Grade 3” value [1, 10] was 1, the “Muscle weakness – Lower extremity, Grade 4” value [1, 10] was 0 and the “Muscle weakness – Lower extremity, Total” value [1, 10] was 4. The “Dizziness, Grade 1” value [1, 11] was 0, the “Dizziness, Grade 2” value [1, 11] was 1 and the “Dizziness, Grade 3” value [1, 11] was 0. The “Dizziness, Grade 4” value [1, 11] was 0, the “Dizziness, Total” value [1, 11] was 1 and the “Neuropathy: sensory, Grade 1” value [1, 11] was 1. The “Neuropathy: sensory, Grade 2” value [1, 11] was 0, the “Neuropathy: sensory, Grade 3” value [1, 11] was 0 and the “Neuropathy: sensory, Grade 4” value [1, 11] was 0. The “Neuropathy: sensory, Total” value [1, 11] was 1, the “Dyspnea, Grade 1” value [1, 12] was 1 and the “Dyspnea, Grade 2” value [1, 12] was 0. For the same compound, the “Dyspnea, Grade 3” value [1, 12] was 0, the “Dyspnea, Grade 4” value [1, 12] was 0 and the “Dyspnea, Total” value [1, 12] was 1. The “Hiccoughs (hiccups, singultus), Grade 1” value [1, 12] was 2, the “Hiccoughs (hiccups, singultus), Grade 2” value [1, 12] was 1 and the “Hiccoughs (hiccups, singultus), Grade 3” value [1, 12] was 0. For the same compound, the “Hiccoughs (hiccups, singultus), Grade 4” value [1, 12] was 0, the “Hiccoughs (hiccups, singultus), Total” value [1, 12] was 3 and the “DLT per Cohort” value ([1]; Level 5.5, 7.5 mg/m2/day daily × 5, n=7, cycle 1) was “one of seven”. The “DLT per Cohort” value ([1]; Level 6, 8.9 mg/m2/day daily × 5, n=4, cycle 1) was “two of four”, the “Day of ANC and platelet nadir” value ([1]; MTD level, cycle 1, recovered prior to day 22) was 10 to 14 days and the “maximum tolerated dosage (MTD)” value ([1]; iv over 1 hour daily × 5, every 21 days) was 7.5 mg/m^2/day. For the same compound, the “Patients with dose limiting toxicities” value ([1]; of 26 patients, 9 dosage levels) was 5 patients, the “recommended phase II dosage” value ([1]; ×5 q 21 days) was 7.5 mg/m^2/day and the “metabolism by UGT1A8” value (UGT1A8) was “extensively metabolized”.
